The record followed here is ChEMBL document CHEMBL1134768, “Identification of a putative binding site for [2',5'-bis-O-(tert-butyldimethylsilyl)-beta-D-ribofuranosyl]-3'-spiro-5''-(4''-amino-1'',2''-oxathiole-2'',2''-dioxide)thymine (TSAO) derivatives at the p51-p66 interface of HIV-1 reverse transcriptase” (J Med Chem, 2001).

For assay [1], the system named is MT4. Nature of the assay: Inhibitory activity against HIV-2 in MT-4 cell culture. The following applies: Homo sapiens. It counts as functional, cell-based.
Assay [2] has as its system CCRF-CEM. Description: Inhibitory activity against HIV-1 in CEM cell culture. The class given is functional, cell-based. The following applies: Homo sapiens. A digest of the protocol:
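CEM cells at about 200000-300000 cells/mL infected with HIV-1 (IIIB), then added to serial dilutions of compound. After 4 days at 37 °C, syncytium formation was scored by microscopy.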

The subject of assay [3] is MT4. Nature of the assay: Inhibitory activity against HIV-1 in MT-4 cell culture. The class given is functional, cell-based. The following applies: Homo sapiens. A digest of the protocol:
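MT-4 cells at about 200000-300000 cells/mL infected with HIV-1 (IIIB) and incubated with serial compound dilutions for 5 days at 37 °C. Viable cells were counted by trypan blue exclusion.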

Assay [4] concerns CCRF-CEM. Nature of the assay: Inhibitory activity against HIV-2 in CEM cell culture. It counts as functional, cell-based. The following applies: Homo sapiens.
In assay [5] the target is Human immunodeficiency virus type 1 reverse transcriptase (Human immunodeficiency virus 1, UniProt Q72547, R172A). Description: Inhibitory activity against R172A mutant reverse transcriptase.
For assay [6], the target named is Human immunodeficiency virus type 1 reverse transcriptase (Human immunodeficiency virus 1, UniProt Q72547). Nature of the assay: Inhibitory activity against wild-type HIV-1 reverse transcriptase.
In assay [7] the target is Human immunodeficiency virus type 1 reverse transcriptase (Human immunodeficiency virus 1, UniProt Q72547, E138K). Nature of the assay: Inhibitory activity against E138K mutant reverse transcriptase.

For `Cc1cn([C@@H]2O[C@H](CO[Si](C)(C)C(C)(C)C)[C@@]3(OS(=O)(=O)C=C3N)[C@H]2O[Si](C)(C)C(C)(C)C)c(=O)[nH]c1=S`, the EC50 in assay [1] was > 10 µM; in assay [2] it was 170 nM; in assay [3] it was 170 nM; in assay [4] it was > 2 µM.
As to `CC1=CN([C@@H]2O[C@H](CO[Si](C)(C)C(C)(C)C)[C@@]3(OS(=O)(=O)C=C3N)[C@H]2O[Si](C)(C)C(C)(C)C)C(=O)NC1`, the EC50 is > 10 µM in assay [1], 100 nM in assay [2], 200 nM in assay [3] and > 2 µM in assay [4].
On to `Cc1cn([C@@H]2O[C@H](CO[Si](C)(C)C(C)(C)C)C3(OS(=O)(=O)C=C3N)[C@H]2O[Si](C)(C)C(C)(C)C)c(=O)[nH]c1=O` (stereo partly drawn), for which the IC50 in assay [5] was 627 nM; in assay [6], 6.1 µM; in assay [7], > 848000 nM. For the same compound, the concentration for a half-maximal effect (EC50) in assay [1] and in assay [4] was > 20 µM in each case.
As to `Cc1cn([C@@H]2O[C@H](CO[Si](C)(C)C(C)(C)C)[C@@]3(OS(=O)(=O)C=C3N)[C@H]2O[Si](C)(C)C(C)(C)C)c(=O)n(C)c1=O`, the EC50 is > 200 µM in assay [1], 60 nM in assay [2], 50 nM in assay [3] and > 200 µM in assay [4].
Consider `CC1=CNC(=O)N([C@@H]2O[C@H](CO[Si](C)(C)C(C)(C)C)[C@@]3(OS(=O)(=O)C=C3N)[C@H]2O[Si](C)(C)C(C)(C)C)C1`, for which the half-maximal effective concentration (EC50) in assay [1] was > 10 µM; in assay [2] it was 120 nM; in assay [3], 230 nM; in assay [4], > 10 µM.
Regarding `Cc1cn([C@@H]2O[C@H](CO[Si](C)(C)C(C)(C)C)[C@@]3(OS(=O)(=O)C=C3N)[C@H]2O[Si](C)(C)C(C)(C)C)c(=O)n(CCCO)c1=O`, the concentration giving a half-maximal response (EC50) in assay [1] was > 2 µM; in assay [2], 10 nM; in assay [3], 30 nM; in assay [4], > 2 µM.
As to `CC(C)=CCOc1cc(NC(=S)c2ccoc2C)ccc1Cl` [UC 781], the figures for the IC50 in assay [5], in assay [6] and in assay [7] were 20.8 nM, 0.0238 µM and 226 nM, respectively.
